The values that follow come from ChEMBL document CHEMBL1153566, “5-Benzylidene-hydantoins: synthesis and antiproliferative activity on A549 lung cancer cell line” (Eur J Med Chem, 2009).

What is called inhibition is the relative decrease from the control value, in per cent. High values mean a response far below the control, low ones a response near the control. As usually defined, the IC50 is the midpoint of a concentration-inhibition curve.

Structures are written as SMILES. Calls of active or inactive are those of the source. The rule behind the calls is not given here.

Experiment [1] deals with A549. Briefly: Induction of p53 protein expression in human A549 cells at 10 uM after 72 hrs by Western blot relative to untreated control. The class given is functional. The essentials:
(§1)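 A549 cells (RPMI 1640, 2 mM glutamine, 10% FBS, 37 °C, 5% CO2) treated with compound; lysate proteins (50 µg) run on 5–15% SDS–PAGE, blotted to nitrocellulose, probed with mouse anti-human p53 (DO1) and anti-GAPDH monoclonals, then HRP secondary. p53 level given as fold increase over control; mean ± SD of three independent experiments, one-tailed Student's t-test.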
In general terms: A western blot detects proteins with antibodies after separation by electrophoresis.

Experiment [2] relates to A549. As to the kind of experiment: Induction of p53 protein expression in human A549 cells at 20 uM after 72 hrs by Western blot relative to untreated control. The experiment is classed as functional. The gist of the method: as §1
Experiment [3] deals with A549. Briefly: Antiproliferative activity against human A549 cells at 20 uM after 72 hrs by trypan blue exclusion method. The class given is functional. The following applies: A549, 72 h.
Experiment [4] has as its system A549. Briefly: Induction of p53 protein expression in human A549 cells at 20 uM after 48 hrs by Western blot relative to untreated control. The class given is functional. The essentials: as §1
Experiment [5] deals with A549. Briefly: Induction of p53 protein expression in human A549 cells at 10 uM after 48 hrs by Western blot relative to untreated control. The experiment is classed as functional. The essentials:
as §1

For experiment [6], the system named is A549. Briefly: Cell cycle arrest in human A549 cells assessed as accumulation at S phase. The experiment is classed as functional, cell-based.
In experiment [7] the test system is A549. As to the kind of experiment: Induction of DNA damage in human A549 cells. The experiment is classed as functional, cell-based.
The target of experiment [8] is Epidermal growth factor receptor (Homo sapiens, UniProt P00533). Briefly: Inhibition of EGFR autophosphorylation in human A549 cells.
Epidermal growth factor receptor, sequence (P00533 whole entry): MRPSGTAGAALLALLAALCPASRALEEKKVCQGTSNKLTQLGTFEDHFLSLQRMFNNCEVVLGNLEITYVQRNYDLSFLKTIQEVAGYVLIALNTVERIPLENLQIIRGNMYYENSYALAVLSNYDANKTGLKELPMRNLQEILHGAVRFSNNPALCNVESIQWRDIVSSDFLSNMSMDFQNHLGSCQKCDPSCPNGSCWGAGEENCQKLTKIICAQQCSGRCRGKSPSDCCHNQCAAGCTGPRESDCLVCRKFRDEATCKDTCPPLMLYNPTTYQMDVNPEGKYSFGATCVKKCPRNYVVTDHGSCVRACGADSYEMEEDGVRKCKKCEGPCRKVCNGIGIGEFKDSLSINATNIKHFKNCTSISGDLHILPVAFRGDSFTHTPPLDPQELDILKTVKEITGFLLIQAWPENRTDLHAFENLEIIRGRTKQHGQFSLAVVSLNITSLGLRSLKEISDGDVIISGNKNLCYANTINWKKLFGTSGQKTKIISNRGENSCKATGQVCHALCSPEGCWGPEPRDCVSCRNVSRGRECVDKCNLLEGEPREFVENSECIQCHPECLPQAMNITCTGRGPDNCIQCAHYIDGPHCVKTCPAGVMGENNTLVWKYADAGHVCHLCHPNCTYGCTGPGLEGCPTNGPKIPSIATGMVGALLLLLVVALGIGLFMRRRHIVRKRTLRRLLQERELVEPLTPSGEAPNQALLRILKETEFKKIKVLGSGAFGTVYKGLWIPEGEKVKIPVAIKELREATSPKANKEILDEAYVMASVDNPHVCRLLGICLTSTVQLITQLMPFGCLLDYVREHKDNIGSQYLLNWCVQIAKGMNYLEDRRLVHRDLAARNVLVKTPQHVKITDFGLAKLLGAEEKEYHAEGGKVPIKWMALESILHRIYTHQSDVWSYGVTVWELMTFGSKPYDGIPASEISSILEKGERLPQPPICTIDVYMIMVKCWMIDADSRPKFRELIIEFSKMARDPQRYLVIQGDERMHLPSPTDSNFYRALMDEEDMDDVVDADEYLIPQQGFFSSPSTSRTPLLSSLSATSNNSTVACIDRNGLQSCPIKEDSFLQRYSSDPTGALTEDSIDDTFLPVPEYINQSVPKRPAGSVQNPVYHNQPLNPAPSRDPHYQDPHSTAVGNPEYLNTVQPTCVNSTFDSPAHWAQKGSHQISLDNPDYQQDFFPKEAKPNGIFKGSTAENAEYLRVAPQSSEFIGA

For `O=C1NC(=O)N(CCc2ccccc2)/C1=C\c1cccc(Cl)c1`, the “fold change (FC)” value is 1.4 with A549 [1], 1.9 in the experiment on A549 [2], 1.2 with A549 [4] and 0.9 in the experiment with A549 [5]. In the experiment on A549 [3], this compound had an inhibition at 20 µM of 43%.

In turn, `COc1ccc(/C=C2\C(=O)NC(=O)N2CCc2ccccc2)cc1` had an inhibition at 20 µM in the experiment with A549 [3] of 35%. For the same compound, the “fold change (FC)” value in the experiment with A549 [4] is 1.

In the experiment on A549 [3], `CCCCN1C(=O)NC(=O)/C1=C\c1ccccc1` returned an inhibition at 20 µM of 6.8%.

`CN1C(=O)/C(=C\c2ccccc2)N(CCc2ccccc2)C1=O`: in the experiment with A549 [3], the inhibition at 20 µM came to 31%. The “fold change (FC)” value in the experiment on A549 [4] is 1.

`CN1C(=O)/C(=C/c2ccccc2)N(CCc2ccccc2)C1=O` registered an inhibition at 20 µM in the experiment on A549 [3] of 45%. Moreover, the “fold change (FC)” value with A549 [4] is 1.

`O=C1NC(=O)N(CCc2ccccc2)[C@@H]1Cc1ccccc1` came in with an inhibition at 20 µM in the experiment with A549 [3] of 7.2%. The “fold change (FC)” value with A549 [4] is recorded as 1.

Take `O=C1NC(=O)N(CCc2cccc(Cl)c2)/C1=C\c1ccccc1`: the “fold change (FC)” value in the experiment on A549 [1] was determined as 1.1; in the experiment on A549 [2], 2.2; in the experiment with A549 [4] it was 1.5; in the experiment with A549 [5], 0.7. Moreover, the inhibition at 20 µM in the experiment with A549 [3] was 49%.

For `O=C1NC(=O)N(Cc2ccccc2)/C1=C\c1ccccc1`, the “fold change (FC)” value is listed as 1.8 with A549 [1], 2.6 in the experiment on A549 [2], 1.7 in the experiment on A549 [4] and 1.1 in the experiment with A549 [5]. In addition, 20 µM produced 42% inhibition with A549 [3].

Compound `O=C1NC(=O)N(CCc2ccccc2)/C1=C\c1ccccc1` had an inhibition at 20 µM with A549 [3] of 42%. In the experiment on A549 [4], the “fold change (FC)” value was determined as 1.3.

In the experiment on A549 [3], `CCCCN1C(=O)NC(=O)/C1=C/c1ccc(Cl)cc1` displayed an inhibition at 20 µM of 26%.

Turning to `CCCCCCN1C(=O)NC(=O)/C1=C/c1ccccc1`, 20 µM produced 0% inhibition with A549 [3].

For the compound `O=C1NC(=O)N(CCc2ccccc2)/C1=C/c1cccc(O)c1`, the inhibition at 20 µM in the experiment on A549 [3] amounted to 28%. Besides, the “fold change (FC)” value in the experiment with A549 [4] worked out at 0.9.

As to `CCCCN1C(=O)NC(=O)/C1=C/c1ccccc1`, in the experiment on A549 [3], testing at 20 µM gave an inhibition of 18%.

As for `O=C1NC(=O)N(Cc2ccccc2)/C1=C\c1ccc(O)cc1`, 20 µM produced 32% inhibition with A549 [3]. Besides, the “fold change (FC)” value with A549 [4] turned out to be 2.

`CN1C(=O)NC(=O)/C1=C/c1ccccc1`: in the experiment on A549 [3], the inhibition at 20 µM was 16%. Besides, in the experiment with A549 [4], the “fold change (FC)” value was 1.

As to `O=C1NC(=O)N(Cc2ccccc2)/C1=C/c1ccccc1`, in the experiment with A549 [3], at 20 µM the inhibition was 2.9%.

In the experiment on A549 [3], `CCCCCCN1C(=O)NC(=O)/C1=C\c1ccccc1` registered an inhibition at 20 µM of 14%.

In the experiment on A549 [3], `O=C1NC(=O)N(Cc2ccccc2)/C1=C/c1ccc(O)cc1` showed an inhibition at 20 µM of 41%. For the same compound, the “fold change (FC)” value with A549 [4] stood at 1.8.

Regarding `O=C1NC(=O)N(CCc2cccc(Cl)c2)/C1=C/c1ccccc1`, at 20 µM the inhibition in the experiment with A549 [3] was 10%.

On to `CC(=O)Nc1ccc(/C=C2\C(=O)NC(=O)N2CCc2ccccc2)cc1`, for which, in the experiment with A549 [3], the inhibition at 20 µM is 39%. Also, in the experiment on A549 [4], the “fold change (FC)” value was found to be 1.7.

Regarding `O=C1NC(=O)N(c2ccccc2)/C1=C/c1ccccc1`, 20 µM produced 18% inhibition with A549 [3].

`CN1C(=O)NC(=O)/C1=C\c1ccccc1` yielded an inhibition at 20 µM in the experiment on A549 [3] of 5.7%. In addition, the “fold change (FC)” value in the experiment with A549 [4] is recorded as 1.1.

Compound `O=C1NC(=O)N(CCc2ccccc2)/C1=C/c1cccc(Cl)c1` gave an inhibition at 20 µM with A549 [3] of 35%.

Compound `O=C1NC(=O)N(CCc2ccccc2)/C1=C/c1ccccc1` returned an inhibition at 20 µM with A549 [3] of 9.4%. The “fold change (FC)” value with A549 [4] came to 1.2.

For `CC(=O)Nc1ccc(/C=C2/C(=O)NC(=O)N2CCc2ccccc2)cc1`, at 20 µM the inhibition in the experiment with A549 [3] was 32%.

`O=C1NC(=O)N(CCc2ccccc2)/C1=C\c1ccc(O)cc1`: the “fold change (FC)” value is 1.7 in the experiment with A549 [1], 2.7 in the experiment on A549 [2], 1.5 with A549 [4] and 0.9 in the experiment on A549 [5]. In addition, at 20 µM the inhibition in the experiment with A549 [3] was 44%.

Take `O=C1NC(=O)N(CCc2ccccc2)/C1=C/c1ccc(O)cc1`: the “fold change (FC)” value in the experiment with A549 [1] stood at 1.4; with A549 [2] it was 3.2; with A549 [4], 2.3; with A549 [5] it was 1. Besides, the result in the experiment with A549 [6] and in the experiment on A549 [7] was Active. Besides, in the experiment with A549 [3], at 20 µM the inhibition was 53%. Also, the 50% inhibitory concentration (IC50) in experiment [8] came to 19 µM.

Compound `O=C1NC(=O)N(c2ccccc2)/C1=C\c1ccccc1` gave an inhibition at 20 µM with A549 [3] of 26%.

`O=C1NC(=O)N(CCc2ccccc2)/C1=C\c1cccc(O)c1` returned an inhibition at 20 µM in the experiment on A549 [3] of 40%. Further, the “fold change (FC)” value with A549 [4] was found to be 1.1.

Compound `CCCCN1C(=O)NC(=O)/C1=C\c1ccc(Cl)cc1` displayed an inhibition at 20 µM in the experiment on A549 [3] of 29%.
